The target of series [1] is Macrophage colony-stimulating factor 1 receptor (Homo sapiens, UniProt P07333). As to the kind of experiment: Inhibition of CSF1R.
In the next series the test system is NIH3T3. Kind of series: Antiproliferative activity against mouse 3T3 cells expressing human CSF1R after 72 hrs by Celltiter assay. It counts as functional. The method in brief: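 3T3 cells engineered with human full-length CSF-1R, seeded in phenol red-free DMEM with 0.05% BSA and incubated overnight. Treated with DMEM containing 80 ng/ml M-CSF plus insulin, transferrin and selenium at multiple compound concentrations. […] Growth read by MTS-type CellTiter 96 Aqueous One after 72 h.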

Series [2] in a line: Bioavailability in rat at 3 mg/kg, iv and 10 mg/kg, po. The format is ADME, organism-based. Conditions: in vivo.
Series [3] in a line: Clearance in rat at 3 mg/kg, iv and 10 mg/kg, po. The conditions noted are these: in vivo. The format is ADME, organism-based.
Series [4] can be described thus: Volume of distribution at steady state in rat at 3 mg/kg, iv and 10 mg/kg, po. It counts as ADME, organism-based. The conditions noted are these: in vivo, read-out: Vdss.
The nature of series [5]: Half life in rat at 3 mg/kg, iv and 10 mg/kg, po. It counts as ADME, organism-based. Conditions: in vivo.
The subject of series [6] is Mus musculus. As to the kind of experiment: Inhibition of phosphorylated CSF1R level in 3T3/CSF1R mutant cells xenografted nude mouse at 50 mg/kg, po after 2 hrs by ELISA. It counts as functional. The method in brief: (§1)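 3T3 cells expressing constitutively active human mutant full-length CSF-1R (301–969) were implanted subcutaneously at 5 × 10⁶ cells in female nude mice and grown to tumors >250 mm³. After dosing, tumors were assayed for pCSF-1R by ELISA, and plasma was sampled for drug levels.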
A general note: An ELISA detects its analyte on a solid surface through an enzyme-linked reagent.

The subject of series [7] is Mus musculus. Kind of series: Inhibition of phosphorylated CSF1R level in 3T3/CSF1R mutant cells xenografted nude mouse at 50 mg/kg, po after 6 hrs by ELISA. It counts as functional. The method in brief:
as §1

Sequence of Macrophage colony-stimulating factor 1 receptor (P07333 whole entry): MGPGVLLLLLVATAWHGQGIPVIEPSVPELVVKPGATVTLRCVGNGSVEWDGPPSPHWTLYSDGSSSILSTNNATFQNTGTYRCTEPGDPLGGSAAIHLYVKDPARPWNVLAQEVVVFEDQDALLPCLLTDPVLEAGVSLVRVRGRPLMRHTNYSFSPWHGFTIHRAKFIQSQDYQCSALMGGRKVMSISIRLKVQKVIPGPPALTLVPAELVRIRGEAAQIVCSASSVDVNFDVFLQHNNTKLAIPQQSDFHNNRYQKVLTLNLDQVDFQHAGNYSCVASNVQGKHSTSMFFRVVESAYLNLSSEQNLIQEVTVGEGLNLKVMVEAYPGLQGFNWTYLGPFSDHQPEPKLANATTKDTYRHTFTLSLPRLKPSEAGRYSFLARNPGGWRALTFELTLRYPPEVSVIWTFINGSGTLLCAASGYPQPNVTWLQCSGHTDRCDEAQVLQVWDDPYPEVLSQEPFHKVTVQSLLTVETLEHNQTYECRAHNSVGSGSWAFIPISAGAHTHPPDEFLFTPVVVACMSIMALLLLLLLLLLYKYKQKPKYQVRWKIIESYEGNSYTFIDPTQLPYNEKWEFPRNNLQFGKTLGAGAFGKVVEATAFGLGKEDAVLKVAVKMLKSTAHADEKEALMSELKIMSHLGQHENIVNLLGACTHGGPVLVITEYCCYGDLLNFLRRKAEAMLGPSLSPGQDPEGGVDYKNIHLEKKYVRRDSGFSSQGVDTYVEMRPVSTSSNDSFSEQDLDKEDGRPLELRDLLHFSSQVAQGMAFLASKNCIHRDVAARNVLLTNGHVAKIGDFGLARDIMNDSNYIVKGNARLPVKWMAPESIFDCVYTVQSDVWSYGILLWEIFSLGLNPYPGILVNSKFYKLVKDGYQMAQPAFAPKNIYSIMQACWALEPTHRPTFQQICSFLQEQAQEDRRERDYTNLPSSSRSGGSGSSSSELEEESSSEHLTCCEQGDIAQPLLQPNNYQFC

In series [1], `COc1cccc(C(=O)Nc2ccc(Cl)c(C(=O)Nc3cccnc3)c2)c1` yielded an IC50 of 9 nM. For the same molecule, in the series with NIH3T3, the Activity was determined as 0.94 µM.

In the series with NIH3T3, `CCN(CC)CCNC(=O)c1c(C)[nH]c(/C=C2\C(=O)Nc3ccc(F)cc32)c1C.O=C(O)C[C@H](O)C(=O)O` [SUNITINIB MALATE] had an Activity of 0.09 µM.

`O=C(Nc1ccc(Cl)c(C(=O)Nc2cccnc2)c1)c1cccc(Br)c1`: half-maximal inhibition in series [1] (IC50) was put at 14 nM. Further, in the series on NIH3T3, the Activity was determined as 0.26 µM.

Take `CC(C)c1ncc(NC(=O)c2cc(NC(=O)c3cccc(C(F)(F)F)c3)ccc2Cl)s1`: inhibition in series [1] was half-maximal at 13 nM (IC50). In the series with NIH3T3, this molecule yielded an Activity of 0.15 µM. The same molecule returned a bioavailability in series [2] of 65%. Besides, the clearance in series [3] was 37 mL/min/kg. In series [4], the Vd was 2.2 L/kg. This molecule showed a half-life in series [5] of 1 h.

In series [1], `Cc1ncc(NC(=O)c2cc(NC(=O)c3cccc(Cl)c3)ccc2C)s1` gave an IC50 of 7 nM. Also, the Activity in the series with NIH3T3 amounted to 0.32 µM.

As to `O=C(Nc1ccc(Cl)c(C(=O)Nc2cccnc2)c1)c1cc(Cl)cc(Cl)c1`, 3 nM corresponded to half-maximal inhibition in series [1] (IC50). Further, the Activity in the series with NIH3T3 came to 0.13 µM.

With `Cc1ccc(C(=O)Nc2cccc(C(F)(F)F)c2)cc1NC(=O)c1cccnc1`, the IC50 in series [1] was 32 nM. In the series on NIH3T3, this molecule registered an Activity of 1.34 µM.

In series [1], `O=C(Nc1ccc(Cl)c(C(=O)Nc2cnc(C3CC3)s2)c1)c1cccc(C(F)(F)F)c1` yielded an IC50 of 140 nM. Besides, in the series on NIH3T3, the Activity turned out to be 0.1 µM.

As to `Cc1cc(C)cc(C(=O)Nc2ccc(Cl)c(C(=O)Nc3cncs3)c2)c1`, the IC50 in series [1] came out at 3 nM. The molecule also returned an Activity in the series with NIH3T3 of 0.11 µM.

With `Cc1cccc(C(=O)Nc2ccc(Cl)c(C(=O)Nc3cccnc3)c2)c1`, the midpoint of inhibition in series [1], the IC50, lay at 10 nM. For the same molecule, the Activity in the series with NIH3T3 is 0.24 µM. In series [2], this molecule gave a bioavailability of 28%. The molecule further returned a clearance in series [3] of 30 mL/min/kg. For the same molecule, in series [4], the Vd was found to be 1.3 L/kg. The half-life in series [5] was 0.8 h.

In the case of `Cc1cc(C)cc(C(=O)Nc2ccc(Cl)c(C(=O)Nc3cnc(C(C)C)s3)c2)c1`, the IC50 in series [1] worked out at 31 nM. In the series on NIH3T3, this molecule had an Activity of 0.11 µM.

For `Cc1cc(C)cc(C(=O)Nc2ccc(Cl)c(C(=O)Nc3cccnc3)c2)c1`, in series [1], the IC50 came out at 8 nM. Further, the Activity with NIH3T3 was 0.05 µM.

Molecule `Cc1ccc(C(=O)Nc2cccc(C(F)(F)F)c2)cc1C(=O)Nc1cccnc1` yielded an IC50 in series [1] of 6900 nM.

In series [1], `Cc1cc(C)cc(C(=O)Nc2ccc(Cl)c(C(=O)Nc3cnc(C)s3)c2)c1` came in with an IC50 of 6 nM. The Activity with NIH3T3 worked out at 0.06 µM. Further, the bioavailability in series [2] was found to be 27%. Besides, the clearance in series [3] came out at 14 mL/min/kg. Moreover, the Vd in series [4] was determined as 1.2 L/kg. The half-life in series [5] was 1.3 h. The figures for the inhibition in vivo at 50 mg/kg in the series on Mus musculus [6] and in the series on Mus musculus [7] were 90% and 60%, respectively.

For `O=C(Nc1ccc(Cl)c(C(=O)Nc2cccnc2)c1)c1cccc(C(F)(F)F)c1`, in series [1], the midpoint of inhibition, the IC50, lay at 16 nM. In the series on NIH3T3, the Activity worked out at 0.14 µM. Further, the bioavailability in series [2] is 76%. This molecule came in with a clearance in series [3] of 20 mL/min/kg. In addition, the Vd in series [4] is 1.5 L/kg. This molecule also gave a half-life in series [5] of 1 h.

In series [1], `Cc1ccc(NC(=O)c2cccc(C(F)(F)F)c2)cc1NC(=O)c1cccnc1` returned an IC50 of 11 nM. The Activity in the series with NIH3T3 was 2.15 µM.

`Cc1ccc(NC(=O)c2cccc(N(C)S(C)(=O)=O)c2)cc1NC(=O)c1ccc2ncccc2c1`: the IC50 in series [1] worked out at 89 nM.

In series [1], `O=C(Nc1ccc(Cl)c(C(=O)Nc2cccnc2)c1)c1cccc(Cl)c1` displayed an IC50 of 10 nM. The molecule also had an Activity with NIH3T3 of 0.33 µM. In series [2], the bioavailability is 33%. In addition, the clearance in series [3] was found to be 16 mL/min/kg. Moreover, the Vd in series [4] worked out at 1.4 L/kg. The same molecule had a half-life in series [5] of 1.1 h.

As to `Cc1cc(C)cc(C(=O)Nc2ccc(C)c(C(=O)Nc3cnc(C)s3)c2)c1`, half-maximal inhibition in series [1] (IC50) was put at 4 nM. The molecule also showed an Activity with NIH3T3 of 0.1 µM.

As for `O=C(Nc1ccc(Cl)c(C(=O)Nc2cccnc2)c1)c1ccc(Cl)c(Cl)c1`, half-maximal inhibition in series [1] (IC50) was put at 3 nM. Besides, the Activity in the series with NIH3T3 amounted to 0.09 µM.

In series [1], `O=C(Nc1ccc(Cl)c(C(=O)Nc2cncs2)c1)c1cccc(Cl)c1` came in with an IC50 of 5 nM. In the series with NIH3T3, the Activity amounted to 0.52 µM. The bioavailability in series [2] turned out to be 20%. The same molecule yielded a clearance in series [3] of 54 mL/min/kg. Besides, the Vd in series [4] is 1.8 L/kg. The molecule further gave a half-life in series [5] of 0.5 h.

Regarding `Cc1ncc(NC(=O)c2cc(NC(=O)c3cccc(C(F)(F)F)c3)ccc2C)s1`, in series [1], the IC50 was determined as 10 nM. In the series with NIH3T3, this molecule displayed an Activity of 0.11 µM.

As for `CN(C)c1cccc(C(=O)Nc2ccc(Cl)c(C(=O)Nc3cccnc3)c2)c1`, the IC50 in series [1] is 16 nM. Also, the Activity in the series with NIH3T3 stood at 0.77 µM.

Turning to `Cc1ccc(NC(=O)c2cccc(C(F)(F)F)c2)cc1C(=O)Nc1cccnc1`, it took 37 nM to reach half-maximal inhibition in series [1] (IC50). In the series with NIH3T3, this molecule gave an Activity of 0.23 µM. In series [2], this molecule registered a bioavailability of 40%. The same molecule registered a clearance in series [3] of 16 mL/min/kg. In addition, in series [4], the Vd was found to be 1 L/kg. In addition, the half-life in series [5] is 1 h.

In the case of `O=C(Nc1ccc(Cl)c(C(=O)Nc2cccnc2)c1)c1cccc(F)c1`, in series [1], the IC50 worked out at 25 nM. The molecule also returned an Activity with NIH3T3 of 1.64 µM.

`Cc1ncc(NC(=O)c2cc(NC(=O)c3cc(F)cc(C(F)(F)F)c3)ccc2Cl)s1`: half-maximal inhibition in series [1] (IC50) was put at 7 nM. This molecule also gave an Activity in the series on NIH3T3 of 0.11 µM. Besides, the bioavailability in series [2] stood at 31%. The molecule further gave a clearance in series [3] of 2 mL/min/kg. In addition, the Vd in series [4] stood at 1.4 L/kg. The molecule also showed a half-life in series [5] of 7.3 h. Besides, the inhibition in vivo at 50 mg/kg in the series with Mus musculus [6] and in the series on Mus musculus [7] was 100% each time.

Consider `O=C(Nc1ccc(Cl)c(C(=O)Nc2cncs2)c1)c1cccc(C(F)(F)F)c1`, for which the IC50 in series [1] came out at 3 nM. In the series with NIH3T3, this molecule returned an Activity of 0.27 µM. In series [2], this molecule registered a bioavailability of 40%. The same molecule yielded a clearance in series [3] of 58 mL/min/kg. In series [4], the Vd turned out to be 4.2 L/kg. Besides, in series [5], the half-life was 1.2 h.

For `Cc1ncc(NC(=O)c2cc(NC(=O)c3cc(F)cc(Cl)c3)ccc2Cl)s1`, half-maximal inhibition in series [1] (IC50) required 11 nM. This molecule also displayed an Activity in the series with NIH3T3 of 0.13 µM.

`Cc1ccc(NC(=O)c2cccc(C(F)(F)F)c2)cc1C(=O)Nc1ccccc1` gave an IC50 in series [1] of over 50000 nM. This molecule showed an Activity with NIH3T3 of over 10 µM.

Take `Cc1ccc(C(=O)Nc2ccc(Cl)c(C(=O)Nc3cccnc3)c2)cc1C`: in series [1], the IC50 amounted to 5 nM. For the same molecule, the Activity in the series with NIH3T3 amounted to 0.15 µM.

Molecule `Cc1ncc(NC(=O)c2cc(NC(=O)c3cccc(Cl)c3)ccc2Cl)s1` displayed an IC50 in series [1] of 4 nM. This molecule also gave an Activity with NIH3T3 of 0.18 µM. Further, the bioavailability in series [2] is 43%. In addition, in series [3], the clearance is 12 mL/min/kg. For the same molecule, the Vd in series [4] is 0.9 L/kg. The half-life in series [5] was 0.9 h.

One may read the IC50 as the midpoint of a concentration-inhibition curve. A lower IC50 goes with greater potency. The term bioavailability denotes dose-corrected exposure relative to a reference, in per cent. A high value points to good availability. Broadly, the half-life is the time in which the quantity being followed falls by half. A higher half-life goes with slow loss. In general, inhibition in vivo refers to how much of the control response was suppressed. A lower inhibition in vivo goes with a response near the control.

These data come from ChEMBL document CHEMBL1139407, “Pyridyl and thiazolyl bisamide CSF-1R inhibitors for the treatment of cancer” (Bioorg Med Chem Lett, 2008).
